≈ marks a conversion by molar mass, not a printed value. Like-named read-outs stand apart in the source and are kept apart here.
Columns and labels:
[1] = system: antibenzothiostrobin mAb 4E8; set-up: species or system murine; settings: ITC; ratio of binding constants versus monomer
Procedure, shortened: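 Isothermal titration calorimetry at 25 °C. All samples were diluted in 10 mM BB and degassed. The mAb was in the cell, with water in the reference cell and buffer titrated as control. Peptide in the syringe was 260 μM (monomer), 150 μM (dimer) or 50 μM (tetramer). Run used 20 injections, 60 s initial delay and 1000 rpm stirring. N, K, ΔH and ΔS were obtained from a one-site fit, with a c value checked for quality.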

antibenzothiostrobin mAb [2] = test: Inner filter effect immunoassay; format: binding, murine; settings: ratio of SC50 values; analyte benzothiostrobin
Procedure, shortened: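 Homogeneous competitive format. The UCNP probe was NaYF4:Yb,Er, amine-silica coated and glutaraldehyde-coupled to the monomer, dimer or tetramer peptidomimetic, and the absorber was mAb-conjugated gold nanoflowers. Standard and both probes were mixed in BB for 1 h at 37 °C with gentle shaking. Emission at 657 nm was read under 980 nm laser excitation. ΔI (I−I0) was plotted against log analyte concentration, and SC50 was taken as 50% signal saturation.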

antibenzothiostrobin mAb [3] = settings: competitive FIA, synthetic peptide FITC-Ahx-CSGLAEFMSC; cited from earlier work
antibenzothiostrobin mAb [4] = settings: noncompetitive FIA, synthetic peptide FITC-Ahx-CPDIWPTAWC; cited from earlier work
antibenzothiostrobin mAb [5] = settings: competitive phage ELISA; cited from earlier work
antibenzothiostrobin mAb [6] = settings: noncompetitive phage ELISA; cited from earlier work
antibenzothiostrobin mAb [7] = settings: ic-ELISA; cited from earlier work

Compound | fold higher affinity for mAb compared to monomer [1] | improvement of IFE-IA sensitivity compared to dimer (antibenzothiostrobin mAb [2]) | improvement of IFE-IA sensitivity compared to monomer (antibenzothiostrobin mAb [2]) | IC50 (antibenzothiostrobin mAb [3]) | SC50 (antibenzothiostrobin mAb [4]) | IC50 (antibenzothiostrobin mAb [5]) | SC50 (antibenzothiostrobin mAb [6]) | IC50 (antibenzothiostrobin mAb [7])
((Ac-CSGLAEFMSC)2K)2KK (bicyclic or more) [tetramer] | 13.6 fold | ~3 fold | approximately 6 fold | – | – | – | – | –
(Ac-CSGLAEFMSC)2KK (bicyclic or more) [dimer] | 1.87 fold | – | – | – | – | – | – | –
CO/C=C(/C(=O)OC)c1ccccc1CSc1nc2ccccc2s1 [benzothiostrobin] | – | – | – | 16.8 ng/mL (≈ 0.0452 µM) | 93.4 ng/mL | 0.94 ng/mL (≈ 0.00253 µM) | 2.27 ng/mL | 7.55 ng/mL (≈ 0.0203 µM)
